pIC50: −log10 of the molar value.
Assays:
[1] = Anti-necroptotic activity in human I2.1 cells assessed as inhibition of TNFalpha-induced necroptosis by measuring necroptosis recovery at 10 nM preincubated for 1 hr followed by TNFalpha addition and measured after 24 hrs by CCK-8 assay relative to control; format: functional; set-up: scale not given: the % may be the effect or the level left; conditions: time 25 hrs
Outline: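 Human I2.1 cells from ATCC, seeded at low density in growth medium and incubated overnight. Compound added first. After 1 h, stimulated with TNF-α 20 ng mL⁻¹ and incubated a further 24 h. Viability read by CCK-8. Recovery is mean ± SD of at least two assays.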

[2] = system: Hepa 1-6; assay: Anti-necroptotic activity in mouse Hepa1-6 cells assessed as inhibition of TNFalpha/BV6/Z-VAD-induced necroptosis by measuring necroptosis recovery at 100 nM measured after 24 hrs by CCK-8 assay relative to control; format: functional; set-up: scale not given: the % may be the effect or the level left
Outline: (§1)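 Murine Hepa1-6 cells from ATCC, seeded at low density and incubated overnight. Z-VAD 10 μM added 1 h ahead. Necroptosis then induced with TNF-α 20 ng mL⁻¹ plus BV6 10 μM, together with compound, for 24 h. Viability read by CCK-8. Recovery is mean ± SD of at least two assays.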

[3] = system: Hepa 1-6; assay: Anti-necroptotic activity in mouse Hepa1-6 cells assessed as inhibition of TNFalpha/BV6/Z-VAD-induced necroptosis by measuring necroptosis recovery at 10 nM measured after 24 hrs by CCK-8 assay relative to control; format: functional; set-up: scale not given: the % may be the effect or the level left; outline: as §1
[4] = system: Hepa 1-6; assay: Anti-necroptotic activity in mouse Hepa1-6 cells assessed as inhibition of TNFalpha/BV6/Z-VAD-induced necroptosis by measuring necroptosis recovery at 1 uM measured after 24 hrs by CCK-8 assay relative to control; format: functional; set-up: scale not given: the % may be the effect or the level left; outline: as §1
[5] = Tmax in Sprague-Dawley rat at 3 mg/kg, po by LC-MS/MS analysis; format: ADME, organism-based; conditions: in vivo
Outline: (§2)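 Male Sprague Dawley rats, N = 3. Single oral dose of 3 mg kg⁻¹ in DMSO/0.5% HMPC (5/95, v/v). Blood taken at 0.25, 0.5, 1, 2, 4, 8 and 24 h. Serum drug levels measured by LC-MS/MS. Parameters reported as means.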

[6] = Elimination half-life in Sprague-Dawley rat at 3 mg/kg, po by LC-MS/MS analysis; format: ADME, organism-based; conditions: in vivo, read-out: beta t1/2 (converted); outline: as §2
[7] = molecular target: T1, Receptor-interacting serine/threonine-protein kinase 1 (Homo sapiens) (UniProt Q13546); assay: Inhibition of recombinant human N-terminal GST-tagged RIPK1 (1 to 327 residues) expressed in baculovirus infected Sf9 insect cells at 1 uM using myelin basic protein as substrate by ADP-glo assay relative to control
T1 sequence (whole entry): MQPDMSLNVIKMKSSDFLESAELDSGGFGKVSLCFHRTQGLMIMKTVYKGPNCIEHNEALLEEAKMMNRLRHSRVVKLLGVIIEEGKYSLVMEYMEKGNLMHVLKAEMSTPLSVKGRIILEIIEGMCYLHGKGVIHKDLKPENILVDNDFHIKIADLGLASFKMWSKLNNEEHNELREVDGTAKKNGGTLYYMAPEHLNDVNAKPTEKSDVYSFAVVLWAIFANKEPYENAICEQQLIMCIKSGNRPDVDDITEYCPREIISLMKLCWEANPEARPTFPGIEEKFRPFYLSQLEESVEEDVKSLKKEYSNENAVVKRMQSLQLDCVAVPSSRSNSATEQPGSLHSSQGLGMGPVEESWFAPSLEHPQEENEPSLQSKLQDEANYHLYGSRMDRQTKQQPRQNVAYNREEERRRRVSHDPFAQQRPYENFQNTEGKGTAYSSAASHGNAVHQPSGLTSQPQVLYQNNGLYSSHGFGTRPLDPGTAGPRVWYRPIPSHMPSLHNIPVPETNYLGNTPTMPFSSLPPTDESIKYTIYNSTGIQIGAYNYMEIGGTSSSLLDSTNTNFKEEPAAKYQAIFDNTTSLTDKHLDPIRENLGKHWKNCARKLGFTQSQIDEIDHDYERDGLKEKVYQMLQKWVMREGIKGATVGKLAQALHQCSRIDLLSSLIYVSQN
Outline: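 RIPK1 kinase activity tested at 1 μM. Read-out is luminescence. Inhibition% = (DMSO-control specific signal − inhibitor specific signal)/DMSO-control specific signal × 100.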

[8] = AUClast in Sprague-Dawley rat at 3 mg/kg, po by LC-MS/MS analysis; format: ADME, organism-based; conditions: in vivo; outline: as §2
[9] = Cmax in Sprague-Dawley rat at 3 mg/kg, po by LC-MS/MS analysis; format: ADME, organism-based; conditions: in vivo; outline: as §2
[10] = system: HT-29; assay: Anti-necroptotic activity in human HT-29 cells assessed as inhibition of TNFalpha/Z-VAD-fmk/AT-406-induced necroptosis preincubated for 30 mins followed by TNFalpha/Z-VAD-fmk/AT-406 addition and measured after 16 to 20 hrs by CCK-8 assay; format: functional, cell-based

Compound | Activity [1] | Activity [3] | Activity [4] | other results
Cc1ccc(OCCC2CCOCC2)cc1-c1ccnc(NC(=O)c2nc3n(n2)C(c2ccccc2)CC3)c1 (stereo not given) | 91.9% | 3.7% | 96.6% | Activity [2]: 10.7%
Cc1ccc(OCCCC(C)(C)O)cc1-c1ccnc(NC(=O)c2nc3n(n2)C(C2CCCC2)CC3)c1 (stereo not given) | 73.2% |  |  | 
Cc1ccc(OCCCC(C)(C)O)cc1-c1ccnc(NC(=O)c2nc3n(n2)C(C2CCCCC2)CC3)c1 (stereo not given) | 61.2% |  |  | 
Cc1ccc(OCCCC#N)cc1-c1ccnc(NC(=O)c2nc3n(n2)C(c2ccccc2)CC3)c1 (stereo not given) | 35.8% |  |  | 
Cc1ccc(OCCCC(C)(C)O)cc1-c1ccnc(NC(=O)c2nc3n(n2)C(c2ccccc2F)CC3)c1 (stereo not given) | 62.7% |  |  | 
Cc1ccc(OCCN2CCOCC2)cc1-c1ccnc(NC(=O)c2nc3n(n2)[C@H](c2ccccc2)C[C@@H]3F)c1 | 97.9% | 102.4% |  | Tmax [5]: 0.67 h; half-life [6]: 1.91 h; inhibition [7]: 79.1%; AUC(0-t) [8]: 0.0152 µg·h/mL; Cmax [9]: 8.9 ng/mL
CC(C)(O)CCCOc1cccc(-c2ccnc(NC(=O)c3nc4n(n3)C(c3ccccc3)CC4)c2)c1 (stereo not given) | 86.1% |  | 2.2% | 
Cc1ccc(OCCCC(C)(C)O)cc1-c1cc(NC(=O)c2nc3n(n2)C(c2ccccc2)CC3)ncc1Cl (stereo not given) | 56.2% |  |  | 
Cc1ccc(OCCCC(C)(C)O)cc1-c1ccnc(NC(=O)c2nc(Cc3ccccc3)n[nH]2)c1 | 90% |  | <0% | pIC50 [10]: > 7.00
Cc1ccc(OCCN2CCOCC2)cc1-c1ccnc(NC(=O)c2nc3n(n2)[C@@H](c2ccccc2)C[C@H]3F)c1 |  |  |  | inhibition [7]: < 0%
CC(C)(O)CCCOc1ccc(Cl)c(-c2ccnc(NC(=O)c3nc4n(n3)C(c3ccccc3)CC4)c2)c1 (stereo not given) | 80.6% |  | 2.9% | 
Cc1ccc(OCCCC(C)(C)O)cc1-c1ccnc(NC(=O)c2nc3n(n2)C(c2ccccc2)CC3)c1 (stereo not given) | 81.2% | 5.5% | 86.6% | Activity [2]: 26.1%
Cc1ccc(OCCC2CCOCC2)cc1-c1ccnc(NC(=O)c2nc3n(n2)[C@@H](c2ccccc2)C[C@H]3F)c1 |  |  |  | inhibition [7]: < 0%
Cc1ccc(OCCCC(C)(C)O)cc1-c1cc(NC(=O)c2nc3n(n2)C(c2ccccc2)CC3)ncc1C (stereo not given) | 72.7% |  |  | 
Cc1ccc(OCCCC(C)(C)O)cc1-c1cc(NC(=O)c2nc3n(n2)C(c2ccccc2)CC3)ncc1F (stereo not given) | 58.1% |  |  | 
Cc1ccc(OCCCC(C)(C)O)cc1-c1ccnc(NC(=O)c2nc3n(n2)[C@H](c2ccccc2)C[C@H]3F)c1 (relative stereo) | 98.9% | 6.3% | 104.2% | Activity [2]: 41.3%
COc1ccc(C)c(-c2ccnc(NC(=O)c3nc4n(n3)C(c3ccccc3)CC4)c2)c1 (stereo not given) | 73.7% |  |  | 
Cc1ccc(OCCCC(C)(C)O)cc1-c1ccnc(NC(=O)c2nc3n(n2)[C@@H](c2ccccc2)C[C@H]3F)c1 (relative stereo) | 80.6% | 100.5% | 110% | Activity [2]: 107.6%
Cc1ccc(OCCCC(C)(C)O)cc1-c1ccnc(NC(=O)c2nc3n(n2)C(c2cccc(F)c2)CC3)c1 (stereo not given) | 58.1% |  |  | 
Cc1ccc(OCC(C)(C)O)cc1-c1ccnc(NC(=O)c2nc3n(n2)C(c2ccccc2)CC3)c1 (stereo not given) | 98.2% | 3.8% | 94.1% | Activity [2]: 10.9%
Cc1ccc(OCCCC(C)(C)O)cc1-c1cnnc(NC(=O)c2nc3n(n2)C(c2ccccc2)CC3)c1 (stereo not given) | 53.6% |  |  | 
Cc1ccc(OCCC2CCOCC2)cc1-c1ccnc(NC(=O)c2nc3n(n2)[C@H](c2ccccc2)C[C@@H]3F)c1 | 70.5% | 111.4% |  | inhibition [7]: 78.8%
Cc1ccc(OCCCC(C)(C)O)cc1-c1ccnc(NC(=O)c2nc3n(n2)C(c2ccc(F)cc2)CC3)c1 (stereo not given) | 60.1% |  |  | 
